Most compounds without a hit are left out; they make up all but 6.8% or so of the library.
HCV core dimer: HCV core protein dimerization inhibition; hit rate 0.33% among 300,000; inhibition, % at 5 µM; AID 1899; TR-FRET GST/Flag-core106 dimerization, 1536-well;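 active means inhibition above the mean of all tested compounds plus 3 SD, set per screening campaign, cut at about 45% in these data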
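Assay system: tagged HCV core106 pair (GST and Flag); medium: KF-containing HEPES buffer, pH 7.45, DTT, CHAPS, BSA; also added: Eu donor and XL665 acceptor anti-tag antibodies; dosing: 5 µM single dose; timing: compound-protein-antibody incubation 4 h at 22.5 °C; signal: TR-FRET 671 and 617 nm emission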
ALR inh: inhibitors of human sulfhydryl oxidase ALR. P55789. purified ALR, DTT oxidation, H2O2 HRP-luminol luminescence. inhibition, % (test concentration not listed). hit rate 3.8% among 290,000. AID 485317;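 active means mean replicate inhibition above about 79%, with every replicate also reaching it, limit read from the data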
Target sequence (P55789 whole entry, looked up): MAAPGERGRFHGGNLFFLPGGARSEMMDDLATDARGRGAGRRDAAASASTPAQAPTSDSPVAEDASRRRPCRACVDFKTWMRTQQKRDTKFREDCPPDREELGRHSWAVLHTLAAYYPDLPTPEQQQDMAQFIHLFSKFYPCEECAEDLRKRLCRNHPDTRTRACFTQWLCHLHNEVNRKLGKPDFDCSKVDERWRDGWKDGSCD
HSF1 inhib: HSF1 inhibition. activity change, negative = inhibition, % at 7.5 µM (by protocol). NIH3T3-HGL HSE-luciferase, MG132-induced, luminescence 8 h; stronger effect = lower value. hit rate 0.77% among 300,000;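 active means more than half of replicate wells show activity change below -50%, luminescence cut by over half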;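 further: luciferase reports HSF-1 transcriptional activity via heat shock element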
PHOSPHO1 block: inhibitors of human PHOSPHO1 phosphatase. Q8TCT1. AID 1565. recombinant PHOSPHO1, absorbance phosphatase assay. hit rate 1.1% among 290,000. inhibition, % at 13.3 µM; in the data active means inhibition above about 60%
Target sequence (Q8TCT1 whole entry, looked up): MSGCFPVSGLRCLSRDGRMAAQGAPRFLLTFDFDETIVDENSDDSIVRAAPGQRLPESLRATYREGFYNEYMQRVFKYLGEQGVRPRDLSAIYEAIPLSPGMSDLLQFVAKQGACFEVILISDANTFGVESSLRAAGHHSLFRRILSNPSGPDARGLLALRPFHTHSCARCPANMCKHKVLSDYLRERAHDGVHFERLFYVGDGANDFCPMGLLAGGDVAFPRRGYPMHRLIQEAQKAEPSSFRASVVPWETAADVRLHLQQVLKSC
AI-2 QS modul: Vibrio harveyi AI-2 quorum sensing modulation; Vibrio harveyi JMH597 AI-2 luminescence/OD600 ratio, 9 h; stronger effect = lower value; strain lacks LuxN and CqsS sensors; 0 = neutral-control median; activity change, % at 7.5 µM; hit rate 0.4% among 300,000; AID 2094; in the data active means activity change below about -75%, passing the limit was not always enough;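 further: luminescence divided by OD600 gain over 9 h not by final OD600 alone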
HSF-1 act: increases HSF-1 driven luciferase reporter signal; NIH3T3-HGL HSF-1 luciferase reporter, MG132, 8 h; 100% = twice DMSO control signal; activation, % at 9 µM; hit rate 1.7% among 300,000; AID 504408;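 active means mean replicate activation of at least 50% with a set share of replicates each reaching 50%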
A number is an active result; n = inactive; x = no result shown.

SMILES	HCV core dimer	ALR inh	HSF1 inhib	PHOSPHO1 block	AI-2 QS modul	HSF-1 act
O=C(CCCO)c1ccc2c(c1)OCCO2	n	n	-60	n	n	n
COc1cc(/C=N/NC(=O)CC2(C)OCCCO2)ccc1OCc1ccccc1	n	n	n	n	n	n
CCCC(=NC(C)CC)C1=C(O)CC(c2ccccc2)CC1=O (stereo not drawn)	n	n	n	n	n	n
COc1ccc(OC)c(NC(=O)CCN2CCN(C)CC2)c1	n	n	n	n	n	n
COc1cc(NC(=O)c2ccc([N+](=O)[O-])o2)ccc1NC(=O)c1ccco1	n	n	n	n	n	125
Cc1ccc(C2(c3ccccc3)NC(=O)N(CC(=O)NCc3ccco3)C2=O)cc1C (stereo not drawn)	x	n	x	x	x	x
CCOC(=O)C1=C(Cc2ccc(OC)cc2)C(=O)c2ccccc2C1=O	x	x	x	71	x	x
c1csc(-c2nn3c(-c4ccncc4)nnc3s2)c1	x	x	x	n	x	x
COc1cc(/C=C/c2ccc3cccc(O)c3n2)cc(OC)c1OC	n	n	n	n	n	n
O=C(N=Nc1c(O)[nH]c2ccc([N+](=O)[O-])cc12)c1cc(-c2ccccc2Cl)nc2ccccc12	47	n	n	n	n	n
COc1ccc2c(c1)N(C)/C(=C/c1cccc[n+]1C)S2	n	97	n	n	n	n
CNc1nc(N)nc(-c2cc(Cl)ccc2OC)n1	n	n	n	n	n	n
CCS(=O)(=O)N1CCN=C1SCc1cccc(F)c1	n	n	n	n	n	n
COc1cc(OC)c2ccc(=O)oc2c1C(CC(=O)N1CCOCC1)c1ccc(N(C)C)cc1 (stereo not drawn)	n	98	n	n	n	n
Cc1ccc(-n2nc3c(c2NC(=O)CC(C)C)CS(=O)C3)cc1 (stereo not drawn)	n	x	n	n	n	n
CN(C)/C=C/C(=O)/C=C/c1cn(-c2ncc(C(F)(F)F)cc2Cl)c2ccccc12	57.8	n	n	n	n	n
O=C(CSc1nc2c(c(=O)[nH]1)CCC2)Nc1ccccc1Cl	n	x	n	n	n	n
COc1ccccc1Nc1nc(NCCCN(C)C)nc(N)c1[N+](=O)[O-]	n	n	-73	n	n	n
COc1ccc(N2CCN(C(CNS(C)(=O)=O)c3ccco3)CC2)cc1 (stereo not drawn)	n	92	n	n	n	n
Cc1cccc(NC(=O)CSc2nc3ccccc3c(=O)n2C)c1	n	x	n	n	n	n
Clc1ccc(/C=N\Nc2ccccc2)cc1	n	98.6	n	n	n	n
CCN(CC)CCCNC(=S)N1CCC(c2nc3ccccc3[nH]2)CC1	n	x	n	n	n	n
Cc1cc(NC(=O)CSc2n[nH]c(-c3ccc(Cl)cc3Cl)n2)no1	x	n	x	x	x	x
CCc1ccc(-c2cn(C3CCCCC3)c(=S)[nH]2)cc1	n	97	n	n	n	n
Cn1c(=O)cc(OCCCC(=O)NC2CCCC2)c2ccccc21	n	n	n	n	n	56
SMILES	HCV core dimer	ALR inh	HSF1 inhib	PHOSPHO1 block	AI-2 QS modul	HSF-1 act
CC(Sc1nccn1C)C(=O)Nc1ccc(Cl)cn1 (stereo not drawn)	n	n	n	x	n	n
CC(NC(=O)Cc1ccccc1)C(c1ccccc1)N1CCOCC1 (stereo not drawn)	n	n	n	n	n	n
COc1ccccc1OCC(=O)Nc1ccc(S(=O)(=O)N2CCN(C)CC2)cc1	n	n	n	n	n	n
O=[N+]([O-])c1cccc(-c2n[nH]c(=S)n2-c2ccc(Br)cc2)c1	n	94.8	n	n	n	n
Cc1ccc(C(=O)COC(=O)c2cn3ccccc3n2)cc1	n	n	n	n	n	62.2
COc1ccc([C@@]23Oc4cc(OC)cc(OC)c4[C@]2(O)[C@H](O)[C@H](C(=O)N(C)C)[C@H]3c2ccccc2)cc1	x	x	88	x	x	88
CCN(CC)CCNc1nc(-c2ccc(OC)cc2)c(-c2ccc(OC)cc2)s1	n	99	n	n	n	n
CCN1C(=NCc2ccco2)N[C@@H](c2cccc(F)c2)C(C(=O)OC)=C1C	n	n	n	n	n	n
CCCN1CNc2c(c(=O)[nH]c(=S)n2CCc2ccccc2)C1	n	91	x	n	n	x
Cc1ccc(N/C=C/C(=O)C(C)(C)C)c(O)c1	n	83	x	n	n	x
COc1cccc(/C=C(\C#N)c2nc3ccccc3[nH]2)c1OCC(=O)O	n	x	-64.2	n	n	n
CCc1nc(SCC(=O)c2ccc(Cl)s2)c2oc3ccccc3c2n1	n	n	n	n	n	84
COc1ccc(NC(=O)Nc2cccc3c2O[C@H](CN(C)Cc2ccc(-c4ccccc4)cc2)[C@@H](C)CN([C@H](C)CO)C3=O)cc1	x	n	x	x	x	x
O=C(CSc1ncn[nH]1)NCCC(c1ccccc1)c1ccccc1	n	n	n	n	n	n
C=CCNCCOCCOc1ccccc1-c1ccccc1	n	n	n	n	n	n
Cc1ccc(C)c(S(=O)(=O)N2CCN(C(=O)c3cncc(Br)c3)CC2)c1	n	x	n	n	n	n
COC(=O)NCC(c1ccco1)N1CCN(c2ccc(OC)cc2)CC1 (stereo not drawn)	n	89	n	n	n	n
CCOC(=O)COC(=O)c1ccc(O)cc1	n	n	n	n	n	n
Cc1c(NC(=O)Nc2ccc([N+](=O)[O-])cc2)c(=O)n(-c2ccccc2)n1C	n	n	n	n	n	58
Cc1ccc(NC(=O)c2sc3ncn(CC(=O)N4CCN(c5ccccn5)CC4)c(=O)c3c2C)cc1Cl	n	n	n	64	n	n
Cc1occc1C(=O)N/N=C/C=C/c1ccccc1	n	n	n	n	n	n
Cc1ccc2c(c1C)NC(=O)C21N2CCCC2C(C(=O)c2ccc3ccccc3c2)C12C(=O)Nc1ccccc12 (stereo not drawn)	x	x	x	n	x	x
NC(=S)Nc1ccc(Cl)cc1Cl	n	n	n	n	n	n
N=C1S/C(=C\c2ccc(-c3cccc(Cl)c3)o2)C(=O)N1c1nccs1	n	n	n	n	n	223
CN1CCN(C(=S)c2ccc(N(C)C)cc2)CC1	n	99	x	n	n	x
COCCNC(=O)c1cc2cc3ccc(OC)cc3nc2o1	n	n	n	n	n	n
CN(CC(=O)Nc1cccc2ccccc12)C(=O)c1ccc(NC(=O)CC#N)cc1	x	94	x	x	x	x
COc1ccc(CN(CC2CCC(C(=O)O)CC2)C(=S)Nc2cc(Cl)ccc2OC)cc1 (stereo not drawn)	n	n	n	n	n	337
